{"source": "ChEMBL document CHEMBL2311435", "about": "“Development of 18F-labeled picolinamide probes for PET imaging of malignant melanoma” (J Med Chem, 2013)", "key": {"[1]": {"tested_on": "Bone", "experiment": "Biodistribution in bone of C57BL/6 mouse xenografted with mouse B16F10 cells at 3.7 MBq, iv after 2 hrs by gamma-scintillation counting analysis", "format": "ADME, organism-based, Bone element, B16-F10", "settings": "in vivo", "summary_of_the_method": "(§1)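 1.0 × 10^6 B16F10 cells in PBS injected subcutaneously into the right shoulder of C57BL/6 mice, grown to 0.5 cm (~10 day). Tail-vein injection of about 3.7 MBq (100 μCi) 18F probe in PBS (0.1 M, pH 7.4). Killed at 1.0 or 2.0 h p.i. (n = 4 per group). Tissues excised, weighed and gamma-counted; uptake expressed as %ID/g, mean ± SD.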"}, "[2]": {"tested_on": "Nucleic Acid", "experiment": "Ratio of drug uptake in tumor to liver of C57BL/6 mouse xenografted with mouse B16F10 cells at 3.7 MBq, iv after 1 hr by gamma-scintillation counting analysis", "format": "ADME, organism-based, B16-F10", "settings": "in vivo", "summary_of_the_method": "(§2)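 Same subcutaneous B16F10 model and tail-vein dose of about 3.7 MBq (100 μCi), n = 4 per group. Dissection at 1 or 2 h p.i. Gamma-counter %ID/g of tumor divided by that of blood, lung, liver or muscle, given as mean ± SD.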"}, "[3]": {"tested_on": "Liver", "experiment": "Biodistribution in liver of C57BL/6 mouse xenografted with mouse B16F10 cells at 3.7 MBq, iv after 2 hrs by gamma-scintillation counting analysis", "format": "ADME, organism-based, B16-F10", "settings": "in vivo", "summary_of_the_method": "as §1"}, "[4]": {"tested_on": "Kidney", "experiment": "Drug uptake in kidney of C57BL/6 mouse xenografted with mouse B16F10 cells at 3.7 MBq, iv after 35 mins by PET imaging analysis", "format": "ADME, organism-based, B16-F10", "settings": "in vivo", "summary_of_the_method": "(§3)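 Dynamic small-animal PET in B16F10 tumor-bearing mice (n = 4) after tail-vein injection of ~3.7 MBq (100 μCi). Scanning began ~2.0 min post-injection and ran 35 min (6×20 s, 8×60 s, 10×150 s; 24 frames). ROI counts converted to %ID/g assuming 1 g/ml tissue density. No attenuation correction.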"}, "[5]": {"tested_on": "Intestine", "experiment": "Biodistribution in intestine of C57BL/6 mouse xenografted with mouse B16F10 cells at 3.7 MBq, iv after 2 hrs by gamma-scintillation counting analysis", "format": "ADME, organism-based, B16-F10", "settings": "in vivo", "summary_of_the_method": "as §1"}, "[6]": {"experiment": "Drug uptake in tumor of C57BL/6 mouse xenografted with mouse B16F10 cells at 3.7 MBq, iv after 5 mins by PET imaging analysis", "format": "ADME, organism-based, Neoplasm, B16-F10", "settings": "in vivo", "summary_of_the_method": "as §3"}, "[7]": {"tested_on": "Liver", "experiment": "Biodistribution in liver of C57BL/6 mouse xenografted with mouse B16F10 cells at 3.7 MBq, iv after 1 hr by gamma-scintillation counting analysis", "format": "ADME, organism-based, B16-F10", "settings": "in vivo", "summary_of_the_method": "as §1"}, "[8]": {"tested_on": "Muscle tissue", "experiment": "Biodistribution in muscle of C57BL/6 mouse xenografted with mouse B16F10 cells at 3.7 MBq, iv after 2 hrs by gamma-scintillation counting analysis", "format": "ADME, organism-based, B16-F10", "settings": "in vivo", "summary_of_the_method": "as §1"}, "[9]": {"tested_on": "Heart", "experiment": "Biodistribution in heart of C57BL/6 mouse xenografted with mouse B16F10 cells at 3.7 MBq, iv after 1 hr by gamma-scintillation counting analysis", "format": "ADME, organism-based, B16-F10", "settings": "in vivo", "summary_of_the_method": "as §1"}, "[10]": {"tested_on": "Nucleic Acid", "experiment": "Ratio of drug uptake in tumor to muscle of C57BL/6 mouse xenografted with mouse B16F10 cells at 3.7 MBq, iv after 2 hrs by gamma-scintillation counting analysis", "format": "ADME, organism-based, B16-F10", "settings": "in vivo", "summary_of_the_method": "as §2"}, "[11]": {"tested_on": "Stomach", "experiment": "Biodistribution in stomach of C57BL/6 mouse xenografted with mouse B16F10 cells at 3.7 MBq, iv after 2 hrs by gamma-scintillation counting analysis", "format": "ADME, organism-based, B16-F10", "settings": "in vivo", "summary_of_the_method": "as §1"}, "[12]": {"tested_on": "Nucleic Acid", "experiment": "Ratio of drug uptake in tumor to blood of C57BL/6 mouse xenografted with mouse B16F10 cells at 3.7 MBq, iv after 2 hrs by gamma-scintillation counting analysis", "format": "ADME, organism-based, B16-F10", "settings": "tumour", "summary_of_the_method": "as §2"}, "[13]": {"tested_on": "Heart", "experiment": "Biodistribution in heart of C57BL/6 mouse xenografted with mouse B16F10 cells at 3.7 MBq, iv after 2 hrs by gamma-scintillation counting analysis", "format": "ADME, organism-based, B16-F10", "settings": "in vivo", "summary_of_the_method": "as §1"}, "[14]": {"tested_on": "Mus musculus", "experiment": "Biodistribution in tumor of C57BL/6 mouse xenografted with mouse B16F10 cells at 3.7 MBq, iv after 1 hr by gamma-scintillation counting analysis", "format": "ADME, organism-based, Neoplasm, B16-F10", "settings": "in vivo", "summary_of_the_method": "as §1"}, "[15]": {"tested_on": "Nucleic Acid", "experiment": "Ratio of drug uptake in tumor to blood of C57BL/6 mouse xenografted with mouse B16F10 cells at 3.7 MBq, iv after 1 hr by gamma-scintillation counting analysis", "format": "ADME, organism-based, B16-F10", "settings": "tumour", "summary_of_the_method": "as §2"}, "[16]": {"tested_on": "Mus musculus", "experiment": "Biodistribution in tumor of C57BL/6 mouse xenografted with mouse B16F10 cells at 3.7 MBq, iv after 2 hrs by gamma-scintillation counting analysis", "format": "ADME, organism-based, Neoplasm, B16-F10", "settings": "in vivo", "summary_of_the_method": "as §1"}, "[17]": {"tested_on": "Nucleic Acid", "experiment": "Ratio of drug uptake in tumor to lungs of C57BL/6 mouse xenografted with mouse B16F10 cells at 3.7 MBq, iv after 1 hr by gamma-scintillation counting analysis", "format": "ADME, organism-based, B16-F10", "settings": "in vivo", "summary_of_the_method": "as §2"}, "[18]": {"tested_on": "Blood", "experiment": "Biodistribution in blood of C57BL/6 mouse xenografted with mouse B16F10 cells at 3.7 MBq, iv after 1 hr by gamma-scintillation counting analysis", "format": "ADME, organism-based, B16-F10", "settings": "in vivo", "summary_of_the_method": "as §1"}, "[19]": {"experiment": "Drug uptake in tumor of C57BL/6 mouse xenografted with mouse B16F10 cells at 3.7 MBq, iv after 35 mins by PET imaging analysis", "format": "ADME, organism-based, Neoplasm, B16-F10", "settings": "in vivo", "summary_of_the_method": "as §3"}, "[20]": {"tested_on": "Intestine", "experiment": "Biodistribution in intestine of C57BL/6 mouse xenografted with mouse B16F10 cells at 3.7 MBq, iv after 1 hr by gamma-scintillation counting analysis", "format": "ADME, organism-based, B16-F10", "settings": "in vivo", "summary_of_the_method": "as §1"}, "[21]": {"tested_on": "Nucleic Acid", "experiment": "Ratio of drug uptake in tumor to liver of C57BL/6 mouse xenografted with mouse B16F10 cells at 3.7 MBq, iv after 2 hrs by gamma-scintillation counting analysis", "format": "ADME, organism-based, B16-F10", "settings": "in vivo", "summary_of_the_method": "as §2"}, "[22]": {"tested_on": "Brain", "experiment": "Biodistribution in brain of C57BL/6 mouse xenografted with mouse B16F10 cells at 3.7 MBq, iv after 1 hr by gamma-scintillation counting analysis", "format": "ADME, organism-based, B16-F10", "settings": "in vivo", "summary_of_the_method": "as §1"}, "[23]": {"tested_on": "Kidney", "experiment": "Drug uptake in kidney of C57BL/6 mouse xenografted with mouse B16F10 cells at 3.7 MBq, iv after 5 mins by PET imaging analysis", "format": "ADME, organism-based, B16-F10", "settings": "in vivo", "summary_of_the_method": "as §3"}, "[24]": {"tested_on": "Spleen", "experiment": "Biodistribution in spleen of C57BL/6 mouse xenografted with mouse B16F10 cells at 3.7 MBq, iv after 2 hrs by gamma-scintillation counting analysis", "format": "ADME, organism-based, B16-F10", "settings": "in vivo", "summary_of_the_method": "as §1"}, "[25]": {"tested_on": "Kidney", "experiment": "Biodistribution in kidney of C57BL/6 mouse xenografted with mouse B16F10 cells at 3.7 MBq, iv after 1 hr by gamma-scintillation counting analysis", "format": "ADME, organism-based, B16-F10", "settings": "in vivo", "summary_of_the_method": "as §1"}, "[26]": {"experiment": "Drug uptake in tumor of C57BL/6 mouse xenografted with mouse B16F10 cells at 3.7 MBq, iv after 1 hr by PET imaging analysis", "format": "ADME, organism-based, Neoplasm, B16-F10", "settings": "in vivo", "summary_of_the_method": "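Static small-animal PET at 0.5, 1 and 2 h after tail-vein injection of ~3.7 MBq (100 μCi) into B16F10-bearing C57BL/6 mice (n = 4 per probe). Isoflurane anesthesia, 5% induction and 2% maintenance in O2. Decay-corrected images. ROI-derived %ID/g assumes 1 g/ml density, without attenuation correction. Mean ± SD.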"}, "[27]": {"tested_on": "Pancreas", "experiment": "Biodistribution in pancreas of C57BL/6 mouse xenografted with mouse B16F10 cells at 3.7 MBq, iv after 1 hr by gamma-scintillation counting analysis", "format": "ADME, organism-based, B16-F10", "settings": "in vivo", "summary_of_the_method": "as §1"}, "[28]": {"tested_on": "Mus musculus", "experiment": "Biodistribution in eye of C57BL/6 mouse xenografted with mouse B16F10 cells at 3.7 MBq, iv after 1 hr by gamma-scintillation counting analysis", "format": "ADME, organism-based, B16-F10", "settings": "in vivo", "summary_of_the_method": "as §1"}, "[29]": {"tested_on": "Stomach", "experiment": "Biodistribution in stomach of C57BL/6 mouse xenografted with mouse B16F10 cells at 3.7 MBq, iv after 1 hr by gamma-scintillation counting analysis", "format": "ADME, organism-based, B16-F10", "settings": "in vivo", "summary_of_the_method": "as §1"}, "[30]": {"tested_on": "Muscle tissue", "experiment": "Biodistribution in muscle of C57BL/6 mouse xenografted with mouse B16F10 cells at 3.7 MBq, iv after 1 hr by gamma-scintillation counting analysis", "format": "ADME, organism-based, B16-F10", "settings": "in vivo", "summary_of_the_method": "as §1"}}}
{"smiles": "CCN(CC)CCNC(=O)c1ccc([18F])cn1", "values": [{"measurement": "Drug uptake", "setting": "[1]", "value": 1.72, "unit": "% ID/g"}, {"measurement": "Ratio", "setting": "[2]", "value": 3.79}, {"measurement": "Drug uptake", "setting": "[3]", "value": 3.32, "unit": "% ID/g"}, {"measurement": "Drug uptake", "setting": "[4]", "value": 9.44, "unit": "% ID/g"}, {"measurement": "Drug uptake", "setting": "[5]", "value": 0.88, "unit": "% ID/g"}, {"measurement": "Drug uptake", "setting": "[6]", "value": 5.28, "unit": "% ID/g"}, {"measurement": "Drug uptake", "setting": "[7]", "value": 4.71, "unit": "% ID/g"}, {"measurement": "Drug uptake", "setting": "[8]", "value": 0.41, "unit": "% ID/g"}, {"measurement": "Drug uptake", "setting": "[9]", "value": 1.17, "unit": "% ID/g"}, {"measurement": "Ratio", "setting": "[10]", "value": 36.79}, {"measurement": "Drug uptake", "setting": "[11]", "value": 1.47, "unit": "% ID/g"}, {"measurement": "Ratio", "setting": "[12]", "value": 88.25}, {"measurement": "Drug uptake", "setting": "[13]", "value": 0.59, "unit": "% ID/g"}, {"measurement": "Drug uptake", "setting": "[14]", "value": 15.2, "unit": "% ID/g"}, {"measurement": "Ratio", "setting": "[15]", "value": 41.44}, {"measurement": "Drug uptake", "setting": "[16]", "value": 16.97, "unit": "% ID/g"}, {"measurement": "Ratio", "setting": "[17]", "value": 9.94}, {"measurement": "Drug uptake", "setting": "[18]", "value": 0.42, "unit": "% ID/g"}, {"measurement": "Drug uptake", "setting": "[19]", "value": 10.52, "unit": "% ID/g"}, {"measurement": "Drug uptake", "setting": "[20]", "value": 2.01, "unit": "% ID/g"}, {"measurement": "Ratio", "setting": "[21]", "value": 5.14}, {"measurement": "Drug uptake", "setting": "[22]", "value": 1.28, "unit": "% ID/g"}, {"measurement": "Drug uptake", "setting": "[23]", "value": 24.91, "unit": "% ID/g"}, {"measurement": "Drug uptake", "setting": "[24]", "value": 1.13, "unit": "% ID/g"}, {"measurement": "Drug uptake", "setting": "[25]", "value": 3.32, "unit": "% ID/g"}, {"measurement": "Drug uptake", "setting": "[26]", "value": 16.61, "unit": "% ID/g"}, {"measurement": "Drug uptake", "setting": "[27]", "value": 1.61, "unit": "% ID/g"}, {"measurement": "Drug uptake", "setting": "[28]", "value": 37.47, "unit": "% ID/g"}, {"measurement": "Drug uptake", "setting": "[29]", "value": 4.26, "unit": "% ID/g"}, {"measurement": "Drug uptake", "setting": "[30]", "value": 1.16, "unit": "% ID/g"}]}
